Assay results: PubChem BioAssay AID504338 (NMMLSC, 2011)

Test: yeast TOR reporter LAP4-GFP retest – cell-based, third cherry pick, flow cytometry, confirmation (AID 504338);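 note: ratio to plate DMSO wells so 100% equals DMSO level rather than 0%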
Conditions: S. cerevisiae LAP4-GFP strain, 3 h, at 10 µM, stronger effect = higher value;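 active = GFP response vs DMSO above 150% with enough events counted; inconclusive = fewer than 70 events counted for a yeast strain; inactive = the rest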
In short: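 System: Saccharomyces cerevisiae strain expressing LAP4-GFP fusion protein. Quantity: cells at 0.2 OD600. Medium: synthetic complete medium. Read-out basis: median GFP fluorescence as percent of plate DMSO-well average. Signal: high-throughput flow cytometry of GFP, single-cell scatter gate. Schedule: 3 h treatment, 30 °C. Dosing: single compound dose, 10 µM final.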

GFP response vs DMSO, inactive:
NC(=O)c1ccnc2c(O)cccc12 101%
Cc1ccc(C(=O)Nc2nc(-c3ccccn3)cs2)o1 103%
OCCNc1ncnc2ccc(Br)cc12 98.6%
C/C(=C\C(=O)c1ccccc1)Nc1ccc(O)cc1 101%
Cc1ccc(NC(=O)O/N=C2\CCCCC2c2ccc([N+](=O)[O-])cc2[N+](=O)[O-])cc1 (centres undefined) 103%
CCC(C)Nc1nc(N)c([N+](=O)[O-])c(Nc2cc(OC)ccc2OC)n1 (centres undefined) 101%
Nc1c(C(=O)O)ccc2c1C(=O)c1ccccc1C2=O 115%
Oc1ccc(F)c2cccnc12 106%
Cn1c(=O)c2c(n3cnnc13)-c1ccccc1CC21CCCC1 101%
OCCN1CCN(c2ncnc3ccc(Br)cc23)CC1 104%
CC1=CN2C(=N)/C(=C/c3ccco3)C(=O)N=C2S1 101%
COc1cc(=O)n(C)c2c(O)cccc12 101%
CNc1cccc2c1C(=O)c1ccccc1C2=O 107%
O=C(O)c1ccccc1-c1ccccc1C(=O)Nc1ccc(-c2nc3cc(Cl)ccc3o2)cc1 104%
CCC(C)Nc1nc(N)c([N+](=O)[O-])c(Nc2ccccc2OC)n1 (centres undefined) 97.2%
O=c1cc(C(F)(F)F)[nH]c2c(OC(F)(F)F)cccc12 98.6%
COc1cccc2c(=O)c(C(=O)O)c[nH]c12 110%
O=C(Nc1ccccc1)O/N=C1/CCCc2occc21 107%
O=C(Nc1ccccc1)O/N=C1\CCCCC1c1ccc([N+](=O)[O-])cc1[N+](=O)[O-] (centres undefined) 106%
CNc1nc(C)c([N+](=O)[O-])c(Nc2ccc(OC)cc2)n1 108%
CC(=O)CC(=O)Nc1ccc(C(N)=O)cc1 101%
COc1ccc(NC(=O)O/N=C2/CCCc3ccc(OC)cc32)cc1 107%
O=C(N/N=C/c1ccccc1)c1cccc2ccccc12 103%
Cc1cccc(Nc2cc(=O)[nH]c(=O)[nH]2)c1C 101%
CCC(=O)Nn1cnc2c(c1=O)C1(CCCCC1)Cc1ccccc1-2 101%
O=C(O)CCCCCNc1ncnc2ccc(Br)cc12 104%
CC1=CN2C(=N)/C(=C/c3ccc(C)o3)C(=O)N=C2S1 104%
Nn1cnc2c(c1=O)C1(CCCCC1)Cc1ccccc1-2 97.2%
Cn1c(NCCCO)nc2c(c1=O)C1(CCCCC1)Cc1ccccc1-2 104%
O=C(/C=C/Nc1cccc(O)c1)c1ccccc1 111%
COC1=C/C(=C/c2c(N)n3cc(C)sc3nc2=O)C=CC1=O 110%
Nc1nc(NCCOCCO)nc(Nc2cccc(F)c2)c1[N+](=O)[O-] 104%
CCN(CC)C(=O)Oc1cc(=O)n(C)c2ccccc12 101%
O=C(N/N=C/c1ccccc1O)c1cccc2ccccc12 110%
CC(=O)C(CC(=O)N1CCCC1)C(=O)Nc1ccc(Cl)cc1 (centres undefined) 108%
CN(C)CCCNc1cc(O)c2ncccc2c1 110%
O=C(Nc1ccc(-c2nc3ccccc3o2)cc1)c1cccnc1 117%
CN1CCN(C(=O)c2cc(COc3ccc(F)cc3Cl)on2)CC1c1ccccc1 (centres undefined) 103%
C/C(=C\C(=O)c1ccccc1)Nc1cccc(O)c1 107%
